Measurements taken from ChEMBL document CHEMBL3608299, “Identification of N-acylhydrazone derivatives as novel lactate dehydrogenase A inhibitors” (Eur J Med Chem, 2015).
Activity calls are given as the source filed them. The rule behind the calls is not given here.

Legend:
[1] = biological target: T1, L-lactate dehydrogenase A chain (Homo sapiens, UniProt P00338); assay: Inhibition of human liver purified lactate dehydrogenase-A using pyruvate as substrate assessed as NADH oxidation for 3 mins by fluorimetric method
Procedure, shortened: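 Purified human LDH-A was run in a fluorimetric assay. Values were obtained from triplicate points and given as mean ± standard deviation.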

[2] = biological target: T1, L-lactate dehydrogenase A chain; assay: Inhibition of lactate dehydrogenase-A in human Raji cells assessed as reduction of intracellular lactate level after 3 hrs; assay type: cell-based
Procedure, shortened: (§1)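 Raji Burkitt's lymphoma cells (MYC-overexpressing) were used for lactic acid production and cell proliferation. All points were run in triplicate and reported as mean ± standard deviation.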

[3] = tested on: Raji; assay: Antiproliferative activity against human Raji cells after 24 hrs by Trypan blue exclusion method; assay type: functional, cell-based; procedure, shortened: as §1
[4] = biological target: T1, L-lactate dehydrogenase A chain; assay: Inhibition of human liver purified lactate dehydrogenase-A using pyruvate as substrate assessed as disappearance of NADH fluorescence
Procedure, shortened: (§2)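 Purified human LDH-A enzymatic assays were run. Inhibition constants (Ki) were calculated separately versus pyruvate and versus NADH as the varied substrate.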

[5] = Cytotoxicity against lymphocytes (unknown origin) assessed as cell viability at 200 uM after 24 hrs by Trypan blue exclusion method; assay type: cell-based; details: lymphocyte
Procedure, shortened: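 Viability of normal lymphocytes after treatment was compared with Raji cultures across a concentration range up to 200. Significance was assessed by ANOVA.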

[6] = tested on: Raji; assay: Potentiation of sunitinib-induced cytotoxicity against human Raji cells assessed as combination index at 40 uM after 24 hrs by Trypan blue exclusion method relative to control; assay type: functional
Procedure, shortened: (§3)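 Each chemotherapeutic agent was first titrated on Raji cells to its lowest dose giving a statistically significant viability effect at 24 h. That dose was then combined with a fixed concentration of the test agent, and a combination index was calculated, where 0.8–1.2 indicates additivity. Experiments were repeated twice.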

[7] = biological target: T1, L-lactate dehydrogenase A chain; assay: Inhibition of lactate dehydrogenase-A in human Raji cells assessed as reduction of NAD+ regeneration at 40 uM; assay type: cell-based
Procedure, shortened: (§4)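 Intracellular NAD+ and NADH were measured in Raji cells after 18 h exposure to assess the redox balance. The shift was evaluated against untreated cells with statistical testing.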

[8] = tested on: Raji; assay: Potentiation of daunomycin-induced cytotoxicity against human Raji cells assessed as combination index at 40 uM after 24 hrs by Trypan blue exclusion method relative to control; assay type: functional; procedure, shortened: as §3
[9] = tested on: Raji; assay: Potentiation of cisplatin-induced cytotoxicity against human Raji cells assessed as combination index at 40 uM after 24 hrs by Trypan blue exclusion method relative to control; assay type: functional; procedure, shortened: as §3
[10] = biological target: T1, L-lactate dehydrogenase A chain; assay: Inhibition of lactate dehydrogenase-A in human Raji cells assessed as NAD level per 10^6 cells at 40 uM after 18 hrs (reference value: 365 pmol); assay type: cell-based; procedure, shortened: as §4
[11] = biological target: T1, L-lactate dehydrogenase A chain; assay: Inhibition of lactate dehydrogenase-A in human Raji cells assessed as reduction of intracellular lactate level at 40 uM after 3 hrs; assay type: cell-based
[12] = tested on: Raji; assay: Antiproliferative activity against human Raji cells at 40 uM after 24 hrs by Trypan blue exclusion method; assay type: functional
[13] = biological target: T1, L-lactate dehydrogenase A chain; assay: Inhibition of human liver purified lactate dehydrogenase-A using NADH as substrate assessed as disappearance of NADH fluorescence; procedure, shortened: as §2
[14] = tested on: Raji; assay: Cell cycle arrest in human Raji cells assessed as accumulation at S phase at 40 uM after 18 hrs using propidium iodide staining by flow cytometry; assay type: functional, cell-based; details: in the assay text read “accumulation at G2/M phase” for “accumulation at S phase”
Procedure, shortened: (§5)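 Raji cells were exposed for 18 h, then stained with propidium iodide. Cell cycle phase distribution (S, G2/M fractions) was measured by flow cytometry and tested for statistical significance against untreated cells.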

[15] = tested on: Raji; assay: Cell cycle arrest in human Raji cells assessed as accumulation at G2/M phase at 40 uM after 18 hrs using propidium iodide staining by flow cytometry; assay type: functional, cell-based; procedure, shortened: as §5
[16] = tested on: Raji; assay: Potentiation of etoposide-induced cytotoxicity against human Raji cells assessed as combination index at 40 uM after 24 hrs by Trypan blue exclusion method relative to control; assay type: functional; procedure, shortened: as §3
[17] = tested on: Raji; assay: Induction of apoptosis in human Raji cells assessed as increase of BAX protein expression at 40 uM after 18 hrs by Western blotting relative to control; assay type: functional
Procedure, shortened: (§6)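 After 18 h exposure, Raji cell lysates were analysed by Western blot for the mitochondrial apoptosis regulators BAX and BCL2. The fold change was expressed versus untreated control.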

[18] = biological target: T1, L-lactate dehydrogenase A chain; assay: Inhibition of lactate dehydrogenase-A in human Raji cells assessed as NADH level per 10^6 cells at 40 uM after 18 hrs (reference value: 24 pmol); assay type: cell-based; procedure, shortened: as §4
[19] = tested on: Raji; assay: Induction of apoptosis in human Raji cells assessed as increase of BCL2 protein expression at 40 uM after 18 hrs by Western blotting; assay type: functional, cell-based; procedure, shortened: as §6

With `N#CCC(=O)N/N=C/c1cccc(-c2ccc(C(=O)O)cc2)n1` as the compound, how does the IC50 [1] read?
The IC50 was over 200 µM.

For `COC(=O)c1cccc(-c2ccc(/C=N/NC(=O)c3cccnc3)o2)c1`, which IC50 [1] is on record?
Its IC50 is over 200 µM.

Which IC50 [2] does the source give for `O=C(O)c1cccc(-c2ccc(/C=N/NC(=O)c3ccc4[nH]ccc4c3)o2)c1` here?
The IC50 was 100 µM.

What about the IC50 [3] of the same compound?
Its IC50 is 115 µM.

What about the IC50 [1] of the same compound?
The IC50 was 38 µM.

For `O=C(O)c1cccc(-c2ccc(/C=N/NC(=O)c3cccnc3)o2)c1`, which IC50 [2] is on record?
The IC50 was over 200 µM.

What about the IC50 [3] of the same compound?
Its IC50 is over 200 µM.

And the IC50 [1]?
The IC50 was 43 µM.

With `COc1cc(C(=O)N/N=C/c2ccc(-c3ccc(C(=O)O)cc3)o2)cc(OC)c1OC` as the compound, how does the IC50 [2] read?
The IC50 was 134 µM.

What about the IC50 [3] of the same compound?
The IC50 was 100 µM.

And the IC50 [1]?
The IC50 was 125 µM.

Which results are given for `N#CCC(=O)N/N=C/c1ccc(-c2cccc(C(=O)O)c2)o1`?
IC50 [2]: 115 µM; IC50 [3]: 64 µM; IC50 [1]: 48 µM

What does the source list for `COc1cc(C(=O)N/N=C/c2cc(-c3cccc(C(=O)O)c3)co2)cc(OC)c1OC`?
IC50 [2]: 52 µM; IC50 [3]: 48 µM; IC50 [1]: 32 µM

For `COc1cc(C(=O)N/N=C/c2c[nH]c(-c3cccc(C(=O)O)c3)c2)cc(OC)c1OC`, which IC50 [2] is on record?
Its IC50 is over 200 µM.

And the IC50 [3]?
The IC50 was 80 µM.

With `O=C(O)c1cccc(-c2ccc(/C=N/NC(=O)c3ccc4[nH]ncc4c3)o2)c1` as the compound, how does the IC50 [2] read?
Its IC50 is over 200 µM.

And the IC50 [3]?
Its IC50 is 45 µM.

What about the IC50 [1] of the same compound?
The IC50 was 41 µM.

For `COc1cc(C(=O)N/N=C/c2ccc(-c3cccc(C(=O)O)c3)s2)cc(OC)c1OC`, which IC50 [2] is on record?
The IC50 was 105 µM.

What about the IC50 [3] of the same compound?
Its IC50 is 95 µM.

And the IC50 [1]?
The IC50 was 41 µM.

Which IC50 [2] does the source give for `N#CCC(=O)N/N=C/c1ccc(-c2ccc(C(=O)O)cc2)o1` here?
Its IC50 is over 200 µM.

And the IC50 [1]?
Its IC50 is 37 µM.

Which IC50 [2] does the source give for `O=C(O)c1cccc(-c2ccc(/C=N/NC(=O)c3cccc(CO)c3)o2)c1` here?
Its IC50 is over 200 µM.

What about the IC50 [3] of the same compound?
The IC50 was over 200 µM.

And the IC50 [1]?
Its IC50 is 46 µM.

Which IC50 [1] does the source give for `COc1cc(C(=O)N/N=C/c2cccc(-c3cccc(C(=O)O)c3)n2)cc(OC)c1OC` here?
Its IC50 is over 200 µM.

With `COc1cc(C(=O)N/N=C/c2ccc(-c3cccc(C(=O)O)c3)o2)cc(OC)c1OC` as the compound, how does the Ki [4] read?
Its Ki is 39 µM.

What about the Activity [5] of the same compound?
Its Activity is “Non-toxic”.

And the CI [6]?
Its CI is 1.08.

What about the inhibition [7] of the same compound?
Its inhibition is “Active”.

What about the CI [8] of the same compound?
Its CI is 0.88.

And the IC50 [2]?
Its IC50 is 42 µM.

And the IC50 [3]?
The IC50 was 38 µM.

And the CI [9]?
Its CI is 1.

What about the IC50 [1] of the same compound?
Its IC50 is 37 µM.

What about the Activity [10] of the same compound?
The Activity was 351 pmol.

And the inhibition [11]?
Its inhibition is 50%.

And the inhibition at 40 µM [12]?
The inhibition at 40 µM was 50%.

What about the Ki [13] of the same compound?
Its Ki is 47 µM.

And the Activity [14]?
Its Activity is “Active”.

What about the Activity [15] of the same compound?
The Activity was “Active”.

And the CI [16]?
Its CI is 0.86.

And the “fold change (FC)” value [17]?
The value was 6.7.

And the Activity [18]?
Its Activity is 26 pmol.

And the Activity [19]?
Its Activity is “inactive”.
